Laboratory results from ChEMBL document CHEMBL4308843, “Identification of ABX-1431, a Selective Inhibitor of Monoacylglycerol Lipase and Clinical Candidate for Treatment of Neurological Disorders” (J Med Chem, 2018).
Activity calls are given as the source filed them. No cut-off for these calls is given here.

Key:
[1] = target: T1, Monoacylglycerol lipase ABHD6 (Mus musculus) (UniProt Q8R2Y0); assay: Inhibition of ABHD6 in mouse brain membrane homogenates at 0.001 to 10 uM preincubated for 30 mins followed by FP-Rh addition after 30 mins by gel-based ABPP assay; format: cell membranes
T1 sequence (whole entry): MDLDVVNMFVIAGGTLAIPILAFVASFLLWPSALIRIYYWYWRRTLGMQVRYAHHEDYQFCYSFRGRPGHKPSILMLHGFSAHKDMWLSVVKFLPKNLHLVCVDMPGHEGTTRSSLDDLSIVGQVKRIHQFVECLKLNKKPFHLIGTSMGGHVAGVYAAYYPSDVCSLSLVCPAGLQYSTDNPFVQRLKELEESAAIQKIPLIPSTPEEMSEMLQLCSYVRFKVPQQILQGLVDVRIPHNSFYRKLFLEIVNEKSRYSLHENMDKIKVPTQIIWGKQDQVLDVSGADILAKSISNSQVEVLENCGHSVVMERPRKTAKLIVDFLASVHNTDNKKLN

Cytochrome P450 2D6 = Cytochrome P450 2D6 (Homo sapiens, UniProt P10635); assay: Inhibition of recombinant human CYP2D6; format: ADME
Rattus norvegicus [2] = assay: Antinociceptive activity in po dosed Sprague-Dawley rat brain assessed as inhibition of ABHD6 activity measured after 4 hrs post dose in presence of FP-Rh probe by gel-based ABPP assay; format: functional
Outline: (§1)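 Male Sprague Dawley rats, 6–12 weeks old, given single oral doses (0.03–10 mg/kg) in 0.5% methylcellulose at 5 mL/kg. Brains were taken 4 h post-dose and forebrain sections excised from one hemisphere. Brain proteome was labeled with FP-Rh (1 µM, 30 min) and analyzed by SDS-PAGE with in-gel fluorescence. Band intensity was normalized to vehicle.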

Cytochrome P450 2C19 = Cytochrome P450 2C19 (Homo sapiens, UniProt P33261); assay: Inhibition of recombinant human CYP2C19; format: ADME
[3] = Clearance in Sprague-Dawley rat at 1 mg/kg, iv or 5 mg/kg, po by LC-MS analysis; format: ADME, organism-based; conditions: in vivo
Outline: (§2)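 Rats (n = 3 per route) were dosed at 1 mg/kg iv (70% PEG400 in HPBCD/saline) or 5 mg/kg po (70% PEG400 in 0.5% CMC/saline), fasted overnight to 4 h post-dose. Jugular-catheter blood (~100 µL) was sampled to 24 h into 400 µL acetonitrile to stop esterases. Samples were quantified by HPLC-MS/MS, with noncompartmental analysis.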

Mus musculus [4] = assay: In vivo inhibition of MGLL in ICR mouse brain at 25 mg/kg, po measured at 4 hrs post dose in presence of FP-Rh probe by gel-based ABPP assay; format: functional, organism-based
[5] = target: T2, Monoacylglycerol lipase ABHD6 (Rattus norvegicus) (UniProt Q5XI64); assay: Inhibition of ABHD6 in rat brain membrane homogenates at 0.001 to 10 uM preincubated for 30 mins followed by FP-Rh addition after 30 mins by gel-based ABPP assay; format: cell membranes
T2 sequence (whole entry): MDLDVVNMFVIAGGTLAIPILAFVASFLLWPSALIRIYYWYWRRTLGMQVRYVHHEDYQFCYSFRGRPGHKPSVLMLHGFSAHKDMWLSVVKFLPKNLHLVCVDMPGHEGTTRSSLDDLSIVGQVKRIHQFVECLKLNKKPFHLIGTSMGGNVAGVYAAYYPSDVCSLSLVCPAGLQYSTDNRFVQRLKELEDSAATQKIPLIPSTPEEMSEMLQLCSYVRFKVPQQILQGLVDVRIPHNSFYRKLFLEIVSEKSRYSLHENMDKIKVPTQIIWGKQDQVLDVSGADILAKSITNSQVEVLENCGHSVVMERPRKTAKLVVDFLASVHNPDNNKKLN

[6] = Intrinsic clearance in human liver microsomes; format: ADME, Microsome; conditions: read-out: CLH
Cytochrome P450 3A4 = Cytochrome P450 3A4 (Homo sapiens, UniProt P08684); assay: Inhibition of recombinant human CYP3A4; format: ADME
Rattus norvegicus [7] = assay: Effect on spontaneous locomotor activity in Sprague-Dawley rat assessed as locomotor counts at 10 mg/kg, po monitored over 10 mins period; format: ADME, organism-based; conditions: in vivo
Outline: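 Male Sprague Dawley rats (175–200 g) received vehicle (0.5% methylcellulose) or 10 mg/kg orally. Four hours later, spontaneous locomotor frequency was recorded for 10 min in a vibration-sensing Laboras cage system; n = 10 per group.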

[8] = Cmax in Sprague-Dawley rat at 5 mg/kg, po by LC-MS analysis; format: ADME, organism-based; design: dose 5 mg/kg, route oral; conditions: in vivo; outline: as §2
[9] = Substrate activity at BCRP (unknown origin) at 10 uM; format: ADME; conditions: human
Mus musculus [10] = assay: In-vivo inhibition of MGLL in ICR mouse brain assessed as target engagement at 5 mg/kg, po measured 4 hrs post dose by gel-based ABPP assay relative to control; format: functional; design: scale not given: the % may be the effect or the level left
Outline: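 Mice received a single 5 mg/kg oral gavage dose. Whole brains were collected 4 h post-dose and target engagement was read by gel-based ABPP with FP-Rh probe.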

Canis lupus familiaris = organism: Canis lupus familiaris; assay: Inhibition of ABHD6 in dog brain membrane homogenates at 0.001 to 10 uM preincubated for 30 mins followed by FP-Rh addition after 30 mins by gel-based ABPP assay; format: cell membranes
Outline: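 Dog brain membrane homogenates (1 mg/mL protein) were preincubated with 0.001-10 µM inhibitor or DMSO for 30 min at 37°C. They were then labelled with 1 µM probe (FP-Rh or HT-01) for 30 min at 25°C. Reactions were quenched in SDS-PAGE loading buffer and scanned in-gel. ABHD6 band intensities were normalised to DMSO.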

[11] = Volume of distribution at steady state in Sprague-Dawley rat at 1 mg/kg, iv or 5 mg/kg, po by LC-MS analysis; format: ADME, organism-based; conditions: in vivo, read-out: Vdss; outline: as §2
[12] = Inhibition of BCRP (unknown origin) at 10 uM; format: ADME; conditions: human
Cytochrome P450 2C9 = Cytochrome P450 2C9 (Homo sapiens, UniProt P11712); assay: Inhibition of recombinant human CYP2C9; format: ADME
Rattus norvegicus [13] = assay: Antinociceptive activity in po dosed Sprague-Dawley rat brain assessed as inhibition of CES1c activity measured after 4 hrs post dose in presence of FP-Rh probe by gel-based ABPP assay; format: functional; outline: as §1
[14] = target: T3, Monoglyceride lipase (Rattus norvegicus) (UniProt Q8R431); assay: Inhibition of MGLL in rat brain membrane homogenates at 0.001 to 10 uM preincubated for 30 mins followed by FP-Rh addition after 30 mins by gel-based ABPP assay; format: cell membranes
T3 sequence (whole entry): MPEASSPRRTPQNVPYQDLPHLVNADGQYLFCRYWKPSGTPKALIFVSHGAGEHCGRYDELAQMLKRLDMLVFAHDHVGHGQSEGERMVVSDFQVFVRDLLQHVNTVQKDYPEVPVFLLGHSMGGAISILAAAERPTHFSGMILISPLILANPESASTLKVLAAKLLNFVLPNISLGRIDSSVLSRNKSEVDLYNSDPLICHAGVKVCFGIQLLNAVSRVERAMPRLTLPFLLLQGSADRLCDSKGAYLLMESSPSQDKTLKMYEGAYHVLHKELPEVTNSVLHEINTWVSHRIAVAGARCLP
Outline: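 Brain protein homogenates (1 mg/mL) treated with compound 0.001–10 µM or DMSO, 30 min at 37°C, then 1 µM FP-Rh (MGLL) or HT-01 (ABHD6), 30 min at 25°C.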

Sequence of Cytochrome P450 2D6 (P10635 whole entry): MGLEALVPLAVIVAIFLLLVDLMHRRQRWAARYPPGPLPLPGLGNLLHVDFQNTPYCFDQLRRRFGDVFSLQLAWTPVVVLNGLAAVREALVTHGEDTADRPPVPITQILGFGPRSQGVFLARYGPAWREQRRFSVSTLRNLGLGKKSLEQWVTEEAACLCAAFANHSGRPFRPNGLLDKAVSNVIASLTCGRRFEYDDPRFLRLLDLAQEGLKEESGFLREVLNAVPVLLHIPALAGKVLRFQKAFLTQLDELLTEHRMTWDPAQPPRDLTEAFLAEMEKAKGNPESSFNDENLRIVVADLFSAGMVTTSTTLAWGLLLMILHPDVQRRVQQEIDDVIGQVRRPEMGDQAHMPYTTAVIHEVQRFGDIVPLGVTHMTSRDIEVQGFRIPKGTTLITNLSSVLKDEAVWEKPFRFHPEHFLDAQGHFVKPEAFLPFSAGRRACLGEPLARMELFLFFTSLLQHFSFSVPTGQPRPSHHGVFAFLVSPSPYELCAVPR
Sequence of Cytochrome P450 2C19 (P33261 whole entry): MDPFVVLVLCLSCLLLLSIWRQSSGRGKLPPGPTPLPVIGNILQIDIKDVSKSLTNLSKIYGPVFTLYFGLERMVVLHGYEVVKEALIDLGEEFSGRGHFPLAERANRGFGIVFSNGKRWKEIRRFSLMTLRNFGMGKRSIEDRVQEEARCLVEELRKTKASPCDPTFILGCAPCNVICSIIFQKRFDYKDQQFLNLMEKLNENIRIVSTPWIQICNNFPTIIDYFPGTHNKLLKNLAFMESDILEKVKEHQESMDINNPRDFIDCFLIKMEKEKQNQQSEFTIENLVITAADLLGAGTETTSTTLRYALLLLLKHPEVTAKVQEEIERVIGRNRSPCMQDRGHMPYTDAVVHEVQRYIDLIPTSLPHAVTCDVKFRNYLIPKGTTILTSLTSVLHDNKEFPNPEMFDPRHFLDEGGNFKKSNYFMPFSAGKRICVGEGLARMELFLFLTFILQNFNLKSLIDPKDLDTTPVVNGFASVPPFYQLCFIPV
Sequence of Cytochrome P450 2C9 (P11712 whole entry): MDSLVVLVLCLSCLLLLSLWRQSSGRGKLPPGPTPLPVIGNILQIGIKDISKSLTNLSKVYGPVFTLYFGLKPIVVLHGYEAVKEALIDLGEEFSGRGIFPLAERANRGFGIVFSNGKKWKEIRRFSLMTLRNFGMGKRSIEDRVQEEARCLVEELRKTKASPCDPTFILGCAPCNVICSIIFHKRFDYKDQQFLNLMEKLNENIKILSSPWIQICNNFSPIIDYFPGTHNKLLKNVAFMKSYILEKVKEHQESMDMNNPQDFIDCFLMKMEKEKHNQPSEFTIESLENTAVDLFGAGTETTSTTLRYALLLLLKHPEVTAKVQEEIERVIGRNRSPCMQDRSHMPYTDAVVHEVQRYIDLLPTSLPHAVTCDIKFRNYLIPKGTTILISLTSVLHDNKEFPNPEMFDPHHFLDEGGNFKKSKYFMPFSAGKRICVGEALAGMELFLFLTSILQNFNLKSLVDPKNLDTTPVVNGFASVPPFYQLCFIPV
Sequence of Cytochrome P450 3A4 (P08684 whole entry): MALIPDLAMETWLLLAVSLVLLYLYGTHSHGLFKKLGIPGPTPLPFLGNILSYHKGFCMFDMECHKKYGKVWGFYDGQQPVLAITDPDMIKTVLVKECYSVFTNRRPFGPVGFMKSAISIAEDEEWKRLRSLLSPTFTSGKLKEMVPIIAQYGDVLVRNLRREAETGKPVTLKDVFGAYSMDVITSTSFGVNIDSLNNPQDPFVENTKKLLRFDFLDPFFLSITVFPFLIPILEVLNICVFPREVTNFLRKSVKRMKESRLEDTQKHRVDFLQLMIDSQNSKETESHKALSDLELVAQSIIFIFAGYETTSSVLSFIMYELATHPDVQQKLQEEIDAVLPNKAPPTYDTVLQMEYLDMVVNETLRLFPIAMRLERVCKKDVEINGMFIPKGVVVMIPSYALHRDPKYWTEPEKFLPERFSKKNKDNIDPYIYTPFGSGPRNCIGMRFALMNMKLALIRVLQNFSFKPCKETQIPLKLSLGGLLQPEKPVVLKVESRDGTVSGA

SMILES: O=C(OC(C(F)(F)F)C(F)(F)F)N1CCN(Cc2ccc(C(F)(F)F)cc2N2CCCC2)CC1 [ELCUBRAGISTAT]
- inhibition [1]: Active
- IC50 (Cytochrome P450 2D6): 6.5 µM
- ED50 (Rattus norvegicus [2]): 2.9 mg/kg
- IC50 (Cytochrome P450 2C19): > 50 µM
- clearance [3]: 0.882 L/h/kg
- inhibition (Mus musculus [4]): Active
- inhibition [5]: Active
- microsomal CLint [6]: 19 µL/min/mg
- IC50 (Cytochrome P450 3A4): > 50 µM
- Activity (Rattus norvegicus [7]): Non-Toxic
- Cmax [8]: 0.688 µM
- Activity [9]: Not Active
- Activity (Mus musculus [10]): 100%
- inhibition (Canis lupus familiaris): Active
- Vd [11]: 3.2 L/kg
- inhibition (INH) [12]: Not Active
- IC50 (Cytochrome P450 2C9): > 50 µM
- ED50 (Rattus norvegicus [13]): 1.2 mg/kg
- inhibition [14]: Active
